The record followed here is ChEMBL document CHEMBL4825662 (J Med Chem, 2021).

Series [1] concerns Respiratory syncytial virus. The experiment in a line: Antiviral activity against Respiratory syncytial virus Memphis 37b infected in human HEp2 cells assessed as drug resistance by measuring fold change in EC50 treated over 10 serial passages by plaque assay relative to control. It counts as functional, HEp-2.
A short description of series [2]: Intrinsic clearance in Beagle dog hepatocytes at 3 uM assessed per million cells measured up to 60 mins by LC-MS/MS analysis. The class given is ADME, cell-based, Canis lupus familiaris, Hepatocyte. Particulars: read-out: CLH.
A short description of series [3]: Oral bioavailability in Sprague-Dawley rat at 50 mg/kg administered via gavage measured after 0.02 to 24 hrs by tandem liquid chromatography/mass spectrometry. The class given is ADME, organism-based. The conditions noted are these: in vivo, time 0.02-24 hrs.
A short description of series [4]: Half life in Sprague-Dawley rat at 1 mg/kg, iv measured after 0.02 to 24 hrs by UHPLC-TOF method. The conditions noted are these: in vivo, time 0.02-24 hrs. It counts as ADME, organism-based.
Series [5] in a line: Intrinsic clearance in rat hepatocytes at 3 uM assessed per million cells measured up to 60 mins by LC-MS/MS analysis. The class given is ADME, cell-based, Hepatocyte. The conditions noted are these: read-out: CLH.
Series [6] in a line: Clearance in Sprague-Dawley rat at 50 mg/kg, po measured after 0.25 to 24 hrs by UHPLC-TOF method. It counts as ADME, organism-based. The conditions noted are these: in vivo, time 0.25-24 hrs.
The nature of series [7]: Cmax in Sprague-Dawley rat at 5 mg/kg, po administered via gavage measured after 0.02 to 24 hrs by tandem liquid chromatography/mass spectrometry. It counts as ADME, organism-based. The arrangement: route oral, dose 5 mg/kg, time upper 24 hrs, time lower 0.02 hrs. Particulars: in vivo. In short, it runs like this: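 Male Sprague–Dawley rats weighing 200–250 g, 3 per route, were used. The i.v. bolus was 1 mg/kg at 1 mg/mL in 40:60 dimethylacetamide/saline. Oral gavage doses were 5 or 10 mg/kg at 5 mg/mL in 1% methyl cellulose with 0.1% Tween 80. Heparinized blood was taken at 0.02–24 h (ten time points). Plasma was analyzed by LC-MS/MS after acetonitrile precipitation.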

The nature of series [8]: Tmax in CD1 mouse at 10 mg/kg, po measured after 0.083 to 24 hrs by UHPLC-TOF method. Particulars: in vivo, time 0.083-24 hrs. The class given is ADME, organism-based. In outline: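 Male CD-1 mice, acclimatized and individually housed, dosed IV and PO as amorphous-solid suspension. Terminal cardiac-puncture blood into heparinized tubes on wet ice, centrifuged at 4 °C within 15 min; plasma snap-frozen at −20 °C. IV arm sampled 2 min–24 h, oral arm 5 min–24 h. Plasma analysed by UHPLC-quadrupole-TOF MS.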

The nature of series [9]: Induction of adverse effect in human infected with Respiratory syncytial virus A Memphis 37b assessed as diarrhea at 200 to 350 mg administered twice daily administered for 5 days. Particulars: in vivo, 120 h, dose 200-350 mg, time 5 day. In outline:
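Challenge study in healthy adults aged 18–45 inoculated with about 4 log10 PFU of RSV-A Memphis 37b. Dosing was 200 or 350 mg twice daily for 5 days after infection was confirmed. Adverse events were monitored daily. ECG, physical examination and urinalysis were done at prespecified time points.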

The subject of series [10] is Human orthopneumovirus. Nature of the series: Antiviral activity against Respiratory syncytial virus A Memphis 37b infected in human assessed as reduction in mean AUC of viral load at 350 mg administered twice daily administered for 5 days by cell-based infectivity assay. It counts as functional. The conditions noted are these: time 5 day. Set-up: scale not given: the % may be the effect or the level left. In outline:
(§1)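 Healthy adult volunteers aged 18–45 with low serum pre-existing RSV-specific antibodies were challenged on day zero with about 4 log10 PFU of RSV-A Memphis 37b. Subjects were randomized into 3 equal groups: 200 mg, 350 mg or placebo twice daily for 5 days, begun after infection was confirmed. Viral load in nasal wash was measured by RT-qPCR or by cell-based infectivity assay, and AUC was compared with placebo.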

Series [11] is described as follows: Intrinsic clearance in Sprague-Dawley rat liver microsomes preincubated followed by NADPH addition and measured up to 45 mins by LC-MS/MS analysis. It counts as ADME, Microsome.
Series [12] deals with Human orthopneumovirus. Nature of the series: Antiviral activity against Respiratory syncytial virus A2 infected in Balb/C mouse assessed as reduction in viral titers in lung homogenates at 10 mg/kg, po treated 2 hrs prior to viral infection followed by compound redosing at 24 hrs and measured after 5 days post infection by plaque assay relative to control. It counts as functional, human respiratory syncytial virus. Set-up: scale not given: the % may be the effect or the level left. In short, it runs like this: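 Female Balb/C mice aged 7–8 weeks, 6 per group, received two oral doses 2 h before and 24 h after intranasal inoculation with 5 × 10⁶ pfu of RSV A2. Mice were euthanized on day 5. Lung homogenate titers were determined by plaque assay on Vero cells and expressed as a percentage of the control group.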

For another series, the species on record is Rattus norvegicus. The experiment in a line: Toxicity in rat by micronucleus test. It counts as functional, organism-based.
Series [13] relates to Human orthopneumovirus. Nature of the series: Antiviral activity against Respiratory syncytial virus A Memphis 37b infected in human assessed as reduction in mean AUC of viral load at 350 mg administered twice daily administered for 5 days by RT-qPCR analysis. It counts as functional. The arrangement: scale not given: the % may be the effect or the level left. Particulars: time 5 day. In short, it runs like this:
as §1
Background: Real-time PCR tracks product formation cycle by cycle.

Series [14] can be described thus: Cmax in CD1 mouse at 10 mg/kg, po measured after 0.083 to 24 hrs by UHPLC-TOF method. The class given is ADME, organism-based. The arrangement: route oral, time 0.083-24 hrs, dose 10 mg/kg. The conditions noted are these: in vivo.
A short description of series [15]: Clearance in Beagle dog at 0.3 mg/kg, iv measured after 0.03 to 24 hrs by UHPLC-TOF method. Particulars: in vivo, time 0.03-24 hrs. It counts as ADME, organism-based, Canis lupus familiaris.
The nature of series [16]: Tmax in Sprague-Dawley rat at 10 mg/kg, po measured after 0.02 to 24 hrs by UHPLC-TOF method. The class given is ADME, organism-based. Particulars: in vivo, 10 mg/kg, time 0.02-24 hrs.
Series [17] in a line: Induction of toxicity in human at 175 to 350 mg. The conditions noted are these: dose 175-350 mg.
Series [18] can be described thus: Half life in Sprague-Dawley rat at 50 mg/kg, po measured after 0.02 to 24 hrs by UHPLC-TOF method. The conditions noted are these: in vivo.
Series [19] is described as follows: Half life in Sprague-Dawley rat at 10 mg/kg, po measured after 0.25 to 24 hrs by UHPLC-TOF method. It counts as ADME, organism-based. The conditions noted are these: in vivo, time 0.25-24 hrs.
The nature of series [20]: Cytotoxicity against human Hep2 cells. The class given is cell-based. Particulars: HEp-2 cells. In short, it runs like this:
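Hep2 cells were cultured in parallel with the plaque assays at compound concentrations of 0.01 nM to 100 μM. Viability was read by MTT, CellTox green or CellTiter-Glo.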

Series [21] is described as follows: Half life in Beagle dog at 0.3 mg/kg, iv measured after 0.03 to 24 hrs by UHPLC-TOF method. The conditions noted are these: in vivo, time 0.03-24 hrs. The class given is ADME, organism-based, Canis lupus familiaris. In short, it runs like this:
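Dogs dosed IV as a suspension of amorphous solid. Serial blood at 2, 5, 15 min and 1, 2, 4, 8, 12, 24 h into heparinized tubes, centrifuged at 4 °C for 10 min at 3000g. Plasma snap-frozen and stored at −20 °C, then analysed by UHPLC-TOF.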

In series [22] the test system is Human orthopneumovirus. The experiment in a line: Antiviral activity against Respiratory syncytial virus A Memphis 37b infected in human assessed as reduction in nasal mucus weight at 200 to 350 mg administered twice daily administered for 5 days. The conditions noted are these: dose 200-350 mg, time 5.0 day. It counts as functional, organism-based. In outline: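 Healthy adult volunteers aged 18–45, with low pre-existing RSV antibody levels, were challenged on day 0 with about 4 log10 PFU RSV-A Memphis 37b. After infection was confirmed, they were randomised to 200 mg, 350 mg or placebo twice daily for 5 days. Post hoc analysis compared mean daily nasal mucus weight with placebo.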

Series [23] in a line: Oral bioavailability in Beagle dog at 3 mg/kg measured after 0.03 to 24 hrs by UHPLC-TOF method. It counts as ADME, organism-based, Canis lupus familiaris. The conditions noted are these: Beagle, in vivo, time 0.03-24 hrs. In outline:
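Dogs examined by a veterinary surgeon before each session, fed 2 h post-dose, water ad libitum, dosed as amorphous-solid suspension. Serial blood into heparinized tubes, centrifuged at 4 °C for 10 min at 3000g; plasma snap-frozen at −20 °C. IV sampling 2 min–24 h, oral 15 min–24 h. Plasma analysed by UHPLC-quadrupole-TOF MS.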

Molecules are shown by their SMILES. Active and inactive are the calls of the source. The calls are words filed in the database; no cut-off is given here.

As to `NCc1ccc2c(c1)nc(CN1C(=O)C3(CC3)c3ccc(F)cc31)n2CCCC(F)(F)F` [SISUNATOVIR], the “fold change (FC)” value in [1] worked out at 76. Besides, the values for the hepatocyte CLint at 3 µM in [2] and in series [5] were 2.4 µL/min/1e6 cells and 14.8 µL/min/1e6 cells, respectively. In addition, the results for the bioavailability in series [3] and in series [23] were 132% and 44.2%, respectively. Also, the half-life in [4] was 1.8 h; in series [18] it was 5.9 h; in series [19], 9.9 h; in [21] it was 12.3 h. The same compound showed a CL/F in series [6] of 164 mL/min/kg. For the same compound, the results for the Cmax in series [7] and in [14] were 74.2 ng/mL and 224 ng/mL, respectively. Moreover, the Tmax in series [8] stood at 2 h; in series [16], 2.7 h. Also, the Activity entry in series [9] was “Toxic”; with Human orthopneumovirus [10], 68.6%; in the series with Human orthopneumovirus [12] it was 92%; in the series filed under Rattus norvegicus, “Not toxic”; in the series with Human orthopneumovirus [13], 63.05%; in series [17] it was “Non-Toxic”. This compound also came in with a Microsomal intrinsic clearance in [11] of 17 µL/min. This compound registered a clearance in series [15] of 17.8 mL/min/kg. Further, the 50% cytotoxic concentration (CC50) in series [20] was over 20 µM. Besides, the result in the series with Human orthopneumovirus [22] was Active.

Broadly, the half-life is how long it takes for the measured level to halve. As a reminder, the CL/F is the apparent clearance, not corrected for the fraction that reaches the circulation. Usually Cmax stands for the maximum level reached in the sampled fluid or tissue. Usually Tmax stands for the time at which the peak concentration occurs. By clearance is commonly meant a measure of how efficiently the substance is removed, as volume per time. The CC50 is the concentration giving 50% cytotoxicity.
